Experimental data: ChEMBL document CHEMBL2311513, “Fragment growing and linking lead to novel nanomolar lactate dehydrogenase inhibitors” (J Med Chem, 2013)
pIC50, pKd: −log10 of the molar value. Active and inactive are the calls of the source. The rule behind the calls is not given here.

What was measured:
[1] = molecular target: T1, L-lactate dehydrogenase A chain (Homo sapiens, UniProt P00338); assay: Inhibition of LDH-A (unknown origin) in absence of 0.1% Triton
[2] = molecular target: T1, L-lactate dehydrogenase A chain; assay: Inhibition of LDH-A (unknown origin) by enzyme assay
[3] = molecular target: T1, L-lactate dehydrogenase A chain; assay: Binding affinity to human LDH-A by surface plasmon resonance analysis
Method in brief: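 Human LDH-A amine-coupled to a CM5 chip (~13000 RU), carbonic anhydrase II as reference surface. Running buffer 10 mM HEPES, 150 mM NaCl, 3% DMSO. Compounds injected as 2-fold dilution series, top 1 mM, at 20 °C. Equilibrium and kinetic responses fitted to a 1:1 binding model to give Kd.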

[4] = molecular target: T1, L-lactate dehydrogenase A chain; assay: Inhibition of LDH-A (unknown origin) in presence of 0.1% Triton
[5] = molecular target: T1, L-lactate dehydrogenase A chain; assay: Inhibition of LDH-A in human Ramos cells assessed as cellular lactate level at 200 uM after 1 hr; type: cell-based
Method in brief: (§1)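 Supernatant sampled after 1 and 4 h. Extracellular lactate measured by a two-step lactate assay, both times within the linear range. Lactate expressed relative to vehicle, from a representative experiment.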

[6] = molecular target: T1, L-lactate dehydrogenase A chain; assay: Inhibition of LDH-A in human Ramos cells assessed as cellular lactate level at 200 uM after 4 hrs; type: cell-based; method in brief: as §1
[7] = molecular target: T1, L-lactate dehydrogenase A chain; assay: Inhibition of LDH-A (unknown origin) up to 1 mM in presence of 0.1% Triton

SMILES | pIC50 [2] | pKd [3] | other results
COc1cc(OCCCOCCCOc2cc(F)cc(-c3ccc(C(=O)O)cn3)c2)c(Cl)cc1NC(=O)CSc1ccc(C(=O)O)cn1 | 4.23 | 6.07 | 
COc1cc(OC[C@@H](O)[C@@H](O)[C@H](O)[C@H](O)CNc2cc(F)cc(-c3ccc(C(=O)O)cn3)c2)c(Cl)cc1NC(=O)CSc1ccc(C(=O)O)cn1 | 6.92 | 7.72 | lactate level (% of vehicle) [5]: 56%; lactate level (% of vehicle) [6]: 68%
O=C(O)c1ccc(-c2ccccc2)nc1 | < 2.70 | 2.64 | 
COc1cc(OC[C@@H](O)[C@@H](O)[C@H](O)[C@H](O)CNc2cc(F)cc(-c3ccc(C(=O)O)cn3)c2)c(Cl)cc1NC(=O)CSc1ccccn1 | 5.62 | 6.65 | lactate level (% of vehicle) [5]: 21%; lactate level (% of vehicle) [6]: 61%
O=C(O)CN1C(=O)/C(=C/c2ccc(O)c(O)c2)SC1=S |  |  | inhibition [7]: inactive
O=C(CCCCN1C(=O)/C(=C/c2ccc(O)c(O)c2)SC1=S)NCc1ccc(Cl)c(Cl)c1 |  |  | inhibition [7]: inactive
COC(=O)c1ccc(SCC(=O)Nc2cc(Cl)c(OC[C@@H](O)[C@@H](O)[C@H](O)[C@H](O)CNc3cc(F)cc(-c4ccc(C(=O)OC)cn4)c3)cc2OC)nc1 | < 2.00 |  | inhibition [5]: inactive; inhibition [6]: inactive
O=C(O)COc1cc(F)cc(-c2ccc(C(=O)O)cn2)c1 | 2.66 | 2.89 | 
COc1ccc(Cl)cc1NC(=O)CSc1ccc(C(=O)O)cn1 | 3.11 | 3.86 | 
Nc1cc(F)cc(-c2ccc(C(=O)O)cn2)c1 | 2.89 |  | 

More lines, main results first:

pIC50 [2] | pKd [3] | SMILES | other results
6.36 | 7.17 | COc1cc(OC[C@@H](O)[C@@H](O)[C@H](O)[C@H](O)COc2cc(F)cc(-c3ccc(C(=O)O)cn3)c2)c(Cl)cc1NC(=O)CSc1ccc(C(=O)O)cn1 | pIC50 [1]: 6.66; pIC50 [4]: 6.49
4.89 | 5.53 | COc1cc(OC[C@@H](O)[C@@H](O)[C@H](O)[C@H](O)CNc2cc(F)cc(-c3ccccn3)c2)c(Cl)cc1NC(=O)CSc1ccc(C(=O)O)cn1 | lactate level (% of vehicle) [5]: 17%; lactate level (% of vehicle) [6]: 35%
3.47 | 3.44 | COc1cc(OCC(O)CO)c(Cl)cc1NC(=O)CSc1ccc(C(=O)O)cn1 (stereo unspecified) | 
5.62 | 6.76 | COc1cc(OCCCNC(=O)COc2cc(F)cc(-c3ccc(C(=O)O)cn3)c2)c(Cl)cc1NC(=O)CSc1ccc(C(=O)O)cn1 | 
4.82 | 4.92 | COc1cc(OC[C@H](O)[C@H](O)[C@@H](O)[C@@H](O)COc2cc(F)cc(-c3ccc(C(=O)O)cn3)c2)c(Cl)cc1NC(=O)CSc1ccc(C(=O)O)cn1 | 
